Data reported in the EternaBench riboswitch data.

Test system: MS2 coat protein
Assay: apparent Kd, MS2 coat protein; higher = weaker binding; RNA-MaP array; FMN 200 µM where present
Procedure, shortened: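 Stalled E. coli RNA polymerase transcribed the designs on Illumina sequencing-chip clusters. SNAP-549-labelled MS2 coat protein was titrated from 0.7 or 1.5 nM, doubling to 3 µM, without and then with constant ligand, in 100 mM Tris-HCl pH 7.5, 80 mM KCl, 4 mM MgCl2, BSA, DTT, yeast tRNA and Tween-20. Per-cluster binding curves were fitted to green signal normalised to red-channel RNA signal and control-cluster median Fmax. The apparent Kd is the median of the filtered fits.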

[1] = designed as: ON switch for flavin mononucleotide, no ligand
[2] = ligand present: flavin mononucleotide, designed as: ON switch for flavin mononucleotide
[3] = designed as: OFF switch for flavin mononucleotide, no ligand
[4] = ligand present: flavin mononucleotide, designed as: OFF switch for flavin mononucleotide

Sequence | apparent Kd [1] [nM] | apparent Kd [2] [nM] | apparent Kd [3] [nM] | apparent Kd [4] [nM]
ACAUGCAUAGCGAUAUGAUCGAAAAGUCAUGUCGCAAAAUUUAGAAGGACAUGAGGAUCACCCAUGUAGGAUAUGGGAGCAUGA | 57.9 | 13.2 | – | –
ACAUUGCGAGGAUAUACAUGAGGAUCACCCAUGUGGUAGUGGAUACGGUAGGGCUAGUGUAGAAGGUGUCAUGG | – | – | 128 | 103
ACCAAUGCAGGAUAUACAUGAGGAUCACCCAUGUAUAACCUACAUAGAUGAUUAUUAUGUAGAAGGGUAUUGGA | – | – | 13.2 | 12.9
ACCACAGACCAGAAGGGUGAUCGGCCAUGAUACACAGGAUAUGGUCACAUGAGGAUCACCCAUGUAUGGGUUGUGUGACCCAGC | 70 | 91.7 | – | –
ACCAGGGAUUCAGGAUAUAUUAGCCGAGGCCGCGUAGAAGGGAAAUCCUGACAUGAGGAUCACCCAUGUCGACCCGCCUUCCUA | 47.6 | 46.8 | – | –
ACCAUUUACUAAUUUUCUAUACAUGAGGAUCACCCAUGUUUUGAGGAUAUCAGCGUGAAACACGCUGAGAAGGCAAAACAUUCG | – | – | 142 | 387
ACCGAAUGAACAUGAGGAUCACCCAUGUACAGGAAACUGAAUGAGGAUAUCGAUAGCAAAGCUAUCGAGAAGGCAUGGGUCGGU | 285 | 69.7 | – | –
ACCUCACAUGAGGAUCACCCAUGUCAGGAUAUCUAUUAUUGCAGCGUUCCCGUCGCUGAGAGAAGGGACAUUAA | – | – | 14 | 16.8
ACCUUACUGGUCAGGAUAUACAGUCUUUGGUGUGUGUAGAAGGGACAUGAGGAUCACCCAUGUAGGUUGCAUUA | – | – | 164 | 172
ACGAAAACACAAAUGUUCCACGGUGCAGAAGGGUCCCUCACAUGAGGAUCACCCAUGUAACUCGGACAGGAUAUGCUUUUGGGA | 380 | 11.4 | – | –
ACGAAACAUGAGGAUCACCCAUGUGAGGAUAUGUAAAUAGUAAACAAAUAAGAAAUAAACAGAAGGCACACAGG | – | – | 32.9 | 67
ACGACAAAAGUCGAACGAUGUAGCAGAAGGACAUGAGGAUCACCCAUGUAAAAUGUAACAGCCAUGUAGGAUAUGCUACAUCGA | – | – | 31.4 | 288
ACGACUAGAGGAUAUACAUGAGGAUCACCCAUGUAACUGUCAGGAAACUGACGGAGAUGUAGAAGGCUAGUCGA | – | – | 16.8 | 37.4
ACGACUAGAGGAUAUACAUGAGGAUCACCCAUGUAACUGUCAGGUGACUGACGGAGAUGUAGAAGGCUAGUCGA | – | – | 15.7 | 42.8
ACGGCAGUCAGAGGAUAUGGUUACAUGAGGAUCACCCAUGUCAAGGGUCUAAUUAAGUAUAACUACUAGAAGGCUGAAGGCCUA | – | – | 154 | 113
ACGUAUCUAGGAUAUACGCUGGGUACUAUUCUCAAGUCAAGACAUGAGGAUCACCCAUGUAGAAGGAGAAGCAA | – | – | 41 | 98.4
ACGUGUUAUACAGGAUAUGUUUAGGUACAAUCAUCCAGCUAUUAAUUUAUUACAGAAGGGUAAACAUGAGGAUCACCCAUGUCA | – | – | 26 | 15.9
ACGUUUAAUACAGGAUAUGUUCUUAUACUAUACAUUGCUUAUUACUUAAUUACAGAAGGGUAUAACAUGAGGAUCACCCAUGUA | 108 | 63.2 | – | –
ACGUUUUAUGCAGGAUAUUGACUUAUAUUUAAACAAGAAGGGCAUUACAUGAGGAUCACCCAUGUUAUCAUGGUAUUUAAGUUC | – | – | 40 | 60.4
ACUAACGAAGGAUAUACUAACGAAACUAAUGCAUAGAUAAAACAUGAGGAUCACCCAUGUAGAAGGUCGAGACU | – | – | 22.5 | 25.5
ACUAGAAGCGUGAGAUAUCACAUGAGGAUCACCCAUGUGACACAGGAUAUAACAAUAUCAGAAGGUUAGAAGGGUGAGCACGCC | 164 | 45.6 | – | –
ACUAUACGAGGAUAUACUGACGGGCCUCGGGCGUCCCUGAGACAUGAGGAUCACCCAUGUAGAAGGCGUAUACU | – | – | 38.4 | 216
ACUAUACGAGGAUAUACUGUCGGGCCUCAGACAUAAAUAAGACAUGAGGAUCACCCAUGUAGAAGGCGUUUACU | – | – | 52.6 | 114
ACUAUACGAGGAUAUACUGUCGGGCCUCGGGCAUACAUACGACAUGAGGAUCACCCAUGUAGAAGGCGUUUACU | – | – | 34.3 | 61.6
ACUCGUGGACAGAAGGCGACAUGAGGAUCACCCAUGUUGGCUCGGGUAUGACCAAUCCGCAUGAUCGAGGAUAUGUCUGCGGGC | – | – | 326 | 16.1
ACUGACAUGAGGAUCACCCAUGUCUUGAAUAGGUCAAAUUCACAGGAUAUGCACGCGGACAGAGUGCAGAAGGGUGAUGCAAUG | 44 | 11.8 | – | –
ACUGAGGACACAGGAUAUCCGGUUAGGGUAAUCGGAGAAGGGUGACGGCAUGUAGGAAGUCACAUGAGGAUCACCCAUGUGAGA | 182 | 83.5 | – | –
ACUGGGCGCCAACCCAUGUCUAUGGAGGAUAUUACUGCCGGUAUCUCACAUGAGGAUCACCCAUGUAAGAAGGCCAUAAGCACA | – | – | 34.3 | 176

Sequence | apparent Kd [1] [nM] | apparent Kd [2] [nM] | apparent Kd [3] [nM] | apparent Kd [4] [nM]
ACUGGGCGCCGACCCAUGUCUAUGGAGGAUAUUACUGCCGGUAUCUCACAUGAGGAUCACCCAUGUAAGAAGGCCAUAAACACC | – | – | 19.5 | 221
ACUGGUGCAGGAUAUGCAAUCGUGCUUCGGCACGUAAGAUCACAUGAGGAUCACCCAUGUAGAAGGGCACCAGU | – | – | 20.3 | 65.7
ACUGUUUGAUUCCUCUUAUACAUGAGGAUCACCCAUGUUAUCGAGGAUAUGCAUUAGAGUGUUUAGCAGAAGGCGAUGUAGUUG | – | – | 7.56 | 19.1
ACUUGUAAGCAGAAGGCAGUCAUUAUAUUAAUCAUGUAGACAUGAGGAUCACCCAUGUAGAGUACUGAGGAUAUGCAUCGAUAG | – | – | 11 | 7.34
ACUUGUUACUUAUUCAUUGAUUUGUAGGAUAUACGUACAUGAGGAUCACCCAUGUUACAUGUUAUGUAGAAGGACAUCUAAUUU | – | – | 12.2 | 12.6
AGAAACUACGAGAAGGACAAAAACGGUGCCGCAAACAUGAGGAUCACCCAUGUAGGAUAUCGUAGUUUCAGGAUCGUGAGAUCA | – | – | 14.2 | 84.7
AGAAACUACGAGAAGGACAUAUGACCAAGACUAAACAUGAGGAUCACCCAUGUAGGAUAUCGUAGUUUCAGGAUCGUGAGAUCA | – | – | 5.81 | 12.2
AGAAACUACGAGAAGGACAUGUGGUCCUUCAAAAACAUGAGGAUCACCCAUGUAGGAUAUCGUAGUUUCAGGAUCGUGAGAUCA | – | – | 37.6 | 22.8
AGAAACUACGAGAAGGACAUGUGGUCCUUCAGUAACAUGAGGAUCACCCAUGUAGGAUAUCGUAGUUUCAGGAUCGUGAGAUCA | – | – | 150 | 19.1
AGAAAUUAGUGAGGAUAUGCAUAAAUUGUAGCUGCAGAAGGCACGGACCACAAGACAUGAGGAUCACCCAUGUGGUAUUUAGAU | – | – | 29.9 | 34.9
AGAACAUGAGGAUCACCCAUGUAAAGGUCGGUCAAUAAGGGUGAGGAUAUGCUUAAAAUAAGGUAGCAGAAGGUACUUGGUGCA | 398 | 508 | – | –
AGAACGUCAGGAUAUCGAACAACAAGUAAAUAGAGAAGAAGCGAGAAGGGACAUGAGGAUCACCCAUGUAAGAA | – | – | 57.6 | 45.3
AGAACUGAUAGAGGAUAUGUUUUACAUGAGGAUCACCCAUGUGUACAAGGAUCAAUAUAUUAGUAACAGAAGGCUAUUAGUGAG | – | – | 13.2 | 19.5
AGACAGUGAGGAUAUGCAGUCGGUGUCACCUGAUGAGAAGAACAUGAGGAUCACCCAUGUAGAAGGCACAGGAA | – | – | 39 | 229
AGACUCUCUGGAGGAUAUCAUAGUCGUUGACUAUGAGAAGGUUAGCUAUCUUACAUGAGGAUCACCCAUGUGAUCUCUCUCGAG | – | – | 18.1 | 14.6
AGACUGAAGCAAGGAUAUUGUAAGGUUAUCGUACAAGAAGGUGCUGUUUAUGUCUCUUAACAUGAGGAUCACCCAUGUUUUGAA | 18.4 | 18.1 | – | –
AGACUGCGUAGAAUUAGCAGCCGGCAGGAUAUGACAUGAGGAUCACCCAUGUGAACUCCAUUGGGUCAGAAGGGCCACGACACA | – | – | 21.8 | 147
AGAGACCUCACAGGAUAUGCUGGACUUUGUCCAGCAGAAGGGUGAAAACAUGAGGAUCACCCAUGUAUGGUCUCCAAAUUUAAG | 182 | 13.5 | – | –
AGAGAUACGCUCGUCGGAAAGCGACAUGAGGAUCACCCAUGUAGAAGGCGAUGCGCAACUCGCAUUGAGGAUAUAUAGUGCAGC | – | – | 6.51 | 6.65
AGAGCCUCGUGAGGAUAUACAUGAGGAUCACCCAUGUAAAUGAAAGAUACGUCGAAACGACGAAUGUAGAAGGCACGAGGCUCA | – | – | 17.8 | 65.9
AGAUAACACCAGAAGGACAUGAGGAUCACCCAUGUAGGAUAUGGGCAUCACUCGAGAAAGAAAAGACCAUAUGGACACAUGGUC | 160 | 13.2 | – | –
AGAUAACAUGAGGAUCACCCAUGUGAGGAUAUUUACUCAAGAGCUUCGGCUCUCAGGUGAAGAAGGCACAAUGA | – | – | 55.9 | 83.4
AGAUAAUAGCAGAAGGGCCAUGGACAUGAGGAUCACCCAUGUAACGGUGGACUCAUUUGUGAAGGGCAGGAUAUGCAAUAAAGA | – | – | 160 | 13.4
AGAUACUACGAGAAGGACAUGAGGAUCACCCAUGUAACCUGUAUCAGGAAUGUAGGAUAUCGUAGUAUCAGGAUCGUGAGAUCA | – | – | 6.79 | 7.82
AGAUGACAAUGUCAUCUUCGACGGACAUGAGGAUCACCCAUGUAGGAUAUGCUACUCAAAGAGUAGCAGAAGGACAUGUGUCUU | – | – | 22.2 | 74.8
AGAUGGUAGAGAGGAUAUCAUGUGCUGACAUGAGGAUCACCCAUGUAGGGACGUCAGUCCAAUUAUGAGAAGGCUCUACCAUCU | 49.4 | 40.2 | – | –
AGAUGGUAGAGAGGAUAUCAUGUGCUGACAUGAGGAUCACCCAUGUAGGGACGUCGGUCCAAUUAUGAGAAGGCUCUACCAUCU | 85.6 | 55.9 | – | –
